Assay results from ChEMBL document CHEMBL1140064, “Anxiolytic-like effects of N,N-dialkyl-2-phenylindol-3-ylglyoxylamides by modulation of translocator protein promoting neurosteroid biosynthesis” (J Med Chem, 2008).

Tests used:
[1] = biological target: Translocator protein (Rattus norvegicus, UniProt P16257); experiment: Displacement of [3H]PK11195 from translocator protein in rat kidney mitochondrial membrane; type: cell membranes
[2] = test system: C6; experiment: Induction of pregnenolone biosynthesis in rat C6 cells assessed as increase in pregnenolone level at 40 uM after 2 hrs by ELISA relative to control; type: functional
In short: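 Rat C6 glioma cells grown in DMEM with 10% FBS, 2 mM L-glutamine, penicillin/streptomycin, seeded ~10 000 cells/well. Exposed to compound at 40 µM for 2 h at 37 °C, with DMSO/ethanol ≤0.5% (v/v) kept constant. Pregnenolone secreted into the medium measured by competitive ELISA; mean ± SEM of at least three determinations.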

[3] = test system: Rattus norvegicus; experiment: Anxiolytic activity in Sprague-Dawley rat assessed as reduction of total number of open arm entries at 50 mg/kg, ip after 5 mins by plus-maze test; type: functional; details: route intraperitoneal
In short: (§1)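 Male Sprague-Dawley rats (180-200 g), group-housed 6/cage at 24 ± 1 °C, 12 h light/dark, free food and water except during testing. Dosed ip. Elevated four-arm maze (two open, two enclosed arms); entries into and time in open arms, and total arm entries, scored over a 5 min session versus vehicle-treated controls.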

[4] = test system: Rattus norvegicus; experiment: Anxiolytic activity in Sprague-Dawley rat assessed as increase in total number of open arm entries at 30 mg/kg, ip by plus-maze test; type: functional; details: route intraperitoneal; in short: as §1

Sequence of Translocator protein (P16257 whole entry, looked up): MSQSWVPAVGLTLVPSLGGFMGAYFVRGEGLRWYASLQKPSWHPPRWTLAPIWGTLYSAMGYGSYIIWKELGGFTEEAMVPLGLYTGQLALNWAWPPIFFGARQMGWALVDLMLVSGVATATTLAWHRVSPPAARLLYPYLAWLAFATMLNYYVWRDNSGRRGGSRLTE

Row | SMILES | Ki [1] [nM] | Activity [2] [%] | Activity [3] | Activity [4]
1 | CCCCN(CCCC)C(=O)C(=O)c1c(-c2ccc(C(F)(F)F)cc2)[nH]c2ccccc12 | 1.16 | 60 | – | –
2 | CCN(Cc1ccccc1)C(=O)C(=O)c1c(-c2ccccc2)[nH]c2ccc(OC)cc12 | 69.5 | – | – | –
3 | CCN(Cc1ccccc1)C(=O)C(=O)c1c(-c2ccccc2)[nH]c2c(Cl)cccc12 | 5 | 0 | – | –
4 | CCCN(CCC)C(=O)C(=O)c1c(-c2ccccc2)[nH]c2ccc(F)cc12 | 2.67 | 66 | – | –
5 | CCN(Cc1ccccc1)C(=O)C(=O)c1c(-c2ccccc2)[nH]c2ccc(Cl)cc12 | 4.6 | 85 | – | –
6 | CCCN(CCC)C(=O)C(=O)c1c(-c2ccc(Cl)cc2)[nH]c2ccc(Cl)cc12 | – | 49 | – | –
7 | CCCCN(CCCC)C(=O)C(=O)c1c(-c2ccc(F)cc2)[nH]c2ccc(Cl)cc12 | 3.05 | 37 | – | –
8 | CCCCCCN(CCCCCC)C(=O)C(=O)c1c(-c2ccc(F)cc2)[nH]c2ccc(Cl)cc12 | 7.75 | 135 | 2 | 9.8
9 | CCN(Cc1ccccc1)C(=O)C(=O)c1c(-c2ccc(Cl)cc2)[nH]c2ccc(Cl)cc12 | – | 171 | – | –
10 | CCCCN(CC)C(=O)C(=O)c1c(-c2ccc(Cl)cc2)[nH]c2ccc(Cl)cc12 | 0.36 | 11 | – | –
11 | CCCCCCN(CCCCCC)C(=O)C(=O)c1c(-c2ccc([N+](=O)[O-])cc2)[nH]c2ccccc12 | 0.23 | 88 | – | –
12 | CCN(Cc1ccccc1)C(=O)C(=O)c1c(-c2ccccc2)[nH]c2ccc(F)cc12 | 1.33 | – | – | –
13 | CCCCN(C)C(=O)C(=O)c1c(-c2ccccc2)[nH]c2ccccc12 | 53.3 | 32 | – | –
14 | CCCCCN(C)C(=O)C(=O)c1c(-c2ccccc2)[nH]c2ccccc12 | 12.1 | 36 | – | –
15 | CCCN(CCC)C(=O)C(=O)c1c(-c2ccccc2)[nH]c2ccc([N+](=O)[O-])cc12 | 20.2 | 91 | – | –
16 | CCCCN(CC)C(=O)C(=O)c1c(-c2ccccc2)[nH]c2ccccc12 | 12.6 | 43 | – | –

Row | SMILES | Ki [1] [nM] | Activity [2] [%] | Activity [3] | Activity [4]
17 | CCCCN(C)C(=O)C(=O)c1c(-c2ccccc2)[nH]c2ccc(Cl)cc12 | 3.9 | 70 | – | –
18 | CCCCN(CC)C(=O)C(=O)c1c(-c2ccc(Cl)cc2)[nH]c2ccccc12 | 3.6 | 32 | – | –
19 | CCN(Cc1ccccc1)C(=O)C(=O)c1c(-c2ccc(C)cc2)[nH]c2ccccc12 | 2.64 | 86 | – | –
20 | CCCCN(CCCC)C(=O)C(=O)c1c(-c2ccccc2)[nH]c2c(Cl)cccc12 | 3.4 | 0 | – | –
21 | CCN(Cc1ccccc1)C(=O)C(=O)c1c(-c2ccc([N+](=O)[O-])cc2)[nH]c2ccccc12 | 0.55 | 103 | – | –
22 | CCCN(CCC)C(=O)C(=O)c1c(-c2ccc(F)cc2)[nH]c2ccc(Cl)cc12 | 2.83 | 42 | – | –
23 | CCCN(CCC)C(=O)C(=O)c1c(-c2ccccc2)[nH]c2ccccc12 | – | 8 | – | –
24 | CCCCCCN(CCCCCC)C(=O)C(=O)c1c(-c2ccccc2)[nH]c2ccccc12 | – | 30 | – | –
25 | CCCN(CCC)C(=O)C(=O)c1c(-c2ccccc2)[nH]c2ccc(Cl)cc12 | – | 10 | – | –
26 | CCN(C)C(=O)C(=O)c1c(-c2ccccc2)[nH]c2ccccc12 | 940 | – | – | –
27 | CCCCCN(C)C(=O)C(=O)c1c(-c2ccc(Cl)cc2)[nH]c2ccccc12 | 3.4 | 65 | – | –
28 | CCCCN(CCCC)C(=O)C(=O)c1c(-c2ccccc2)[nH]c2c(C)cccc12 | 6 | 71 | – | –
29 | CCCCCN(C)C(=O)C(=O)c1c(-c2ccc(Cl)cc2)[nH]c2ccc(Cl)cc12 | 0.18 | 31 | – | –
30 | CN1C(=O)CN=C(c2ccc(Cl)cc2)c2cc(Cl)ccc21 [RO-54864] | – | 41 | – | –
31 | CCCCN(CCCC)C(=O)C(=O)c1c(-c2ccccc2)[nH]c2ccc(OC)cc12 | 65.2 | 36 | – | –
32 | CCCCCCN(CCCCCC)C(=O)C(=O)c1c(-c2ccccc2)[nH]c2c(C)cccc12 | 1.9 | 63 | – | –
